In general, Kd refers to the equilibrium constant for the complex coming apart. Lower therefore signals higher affinity. As a reminder, the IC50 is the concentration that gives 50% inhibition.

Experiment [1] addresses T1, SARS-CoV-2 M^pro (Severe acute respiratory syndrome coronavirus 2, UniProt P0DTD1). Description: Surface plasmon resonance. In kind it is binding. On the technique in general: Surface plasmon resonance follows binding to a sensor surface in real time, without labels.
A short description of experiment [2]: DPPH radical scavenging activity. As to conditions: 37 °C, 30 min, 517 nm. The gist of the method:
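Tea leaf solvent-extract fractions (petroleum ether, ethyl acetate, methanol, dichloromethane, methanol-water), each tested at several concentrations. Samples mixed 1:1 with 200 μM DPPH in ethanol, incubated 30 min at 37 °C, A517 read. Scavenging % = (1 − [(A_sample − A_blank)/A_control]) × 100, with control = water plus DPPH and blank = sample plus ethanol. Run three times.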
For orientation: DPPH is a stable violet radical that fades when it is reduced.

For experiment [3], the target named is T1, SARS-CoV-2 M^pro. The note with it: read-out: IC50 of M^pro inhibition; beyotime enhanced inhibition kit; cited from earlier work.
The test system of experiment [4] is M^pro. The note with it: read-out: IC50 of M^pro inhibition; cited from earlier work.
The test system of experiment [5] is C. elegans. The note with it: cited from earlier work.

In turn, `Oc1cc(O)c2c(c1)O[C@H](c1ccc(O)c(O)c1)[C@H](O)C2` [EC, (−)-epicatechin] returned a Kd in experiment [1] of 23.9 µM.

Regarding `O=C1O[C@H]([C@@H](O)CO)C(O)=C1O` [VC], the “IC50 of DPPH free radical scavenging” value in experiment [2] was found to be 1.14 µg/mL.

As for `CC(C)=CCc1cc(/C=C2\OC(=O)C(c3cc4c(cc3O)OC(C)(C)CC4)=C2O)ccc1O` [aspulvinone D], in experiment [3], the IC50 is 10.3 ± 0.6 µM.

Regarding `CC(C)(O)C1Cc2cc(/C=C3\OC(=O)C(c4cc5c(cc4O)OC(C)(C)C(O)C5)=C3O)ccc2O1` (centres unmarked) [aspulvinone M], in experiment [3], the IC50 is 9.4 ± 0.6 µM.

On to `O=c1c2ccccc2[se]n1-c1ccccc1` [ebselen], for which the IC50 in experiment [4] was 0.04 ± 0.004 µM.

As to Zijuanin E, in experiment [5], the “extension of lifespan of C. elegans” value is 67.2%.

Regarding Zijuanin F, in experiment [5], the “extension of lifespan of C. elegans” value is recorded as 56.0%.

For the compound aspulvinone R, the IC50 in experiment [3] was 7.7 ± 0.6 µM.

The values above are taken from paper PMC9652097 (Computers in Biology and Medicine, 2022).
